Screening results from PubChem BioAssay.
NF-kB expr up: NF-kB expression increase, human neuronal cells; NF-kB reporter expression; hits give high values; fold change at 12.5 µM; 1.6% of 190,000 active; in the data active = fold change above about 3.3
STAT3 inh: STAT3 signaling inhibition. U3A cells, IL-6 STAT3-luciferase reporter, luminescence; host cell line lacks STAT1. inhibition, % at 5.5 µM. 0.89% of 190,000 active. AID 862;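 active = inhibition above the mean inhibition across all screened compounds plus 3 SD, cut at about 44% in these data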
STAT1 blocker: STAT1 signaling inhibition; NIH 3T3 STAT1-luciferase reporter, IFN-gamma, luminescence; 0.35% of 200,000 active; AID 920; inhibition, % at 5.5 µM;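 active = inhibition above a set limit, the mean inhibition across all tested compounds plus 3 SD, cut at about 34% in these data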
STAT3 activator: activators of IL-6 induced STAT3 signaling. activation (% of control), % at 5.6 µM. 0.91% of 190,000 active. U3A cells, IL-6 STAT3-luciferase reporter, luminescence; 100% = signal with IL-6 EC80 alone;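 active = activation above the screen-wide mean of compound activation plus 3 SD, cut at about 130% in these data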
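Material: human STAT1-deficient U3A cells with stable STAT3-luciferase reporter / Probe or stimulus: IL-6 stimulus at 33 ng/mL final / Schedule: 1 h compound pre-exposure, 6 h IL-6 stimulation, 37 °C / Technique: luminescence / Read-out basis: percent of IL-6-only median luminescence / Control set: IL-6-only high control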
APP 5'UTR act: APP 5'UTR luciferase reporter activation. AID 1276. activation, % at 2 µM. SH-SY5Y APP 5'UTR luciferase reporter, luminescence; zero percent = DMSO vehicle wells. 1% of 190,000 active;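 active = activation above a set limit, based on mean plus 3 SD of controls, cut at about 140% in these data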
STAT1 act: increases IFN-gamma driven STAT1 reporter signal; NIH 3T3 STAT1-luciferase reporter, luminescence; 100% = IFN-gamma alone, no compound; activation (% of control), % at 5.5 µM; 2.6% of 200,000 active; AID 932;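 active = activation above the screen-wide mean activation plus 3 SD, cut at about 130% in these data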
STAT1 act conf: STAT1 activation, confirmation assay; activation (% of control), % at 5.7 µM; 97% of 1,200 active; NIH 3T3 STAT1-luciferase reporter, IFN-gamma potentiation, luminescence; 100% = IFN-gamma EC80 alone, no compound; shares compounds with STAT1 act;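 active = activation above a set limit carried over from the earlier primary STAT1 screen, cut at about 140% in these data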
NFkB act STAT1ct: NF-kappaB activation in STAT1 activator counter-screen | HEK293T NF-kB luciferase reporter, TNF-alpha stimulated, luminescence; 100% = TNF-alpha with vehicle only | activation (% of control), % at 5.7 µM | shares compounds with STAT1 act | AID 1306 | 43% of 1,200 active;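 active = activation above the mean of solvent-only control wells plus 3 SD, set per campaign, cut at about 130% in these data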;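 note: TNF-alpha given at a submaximal dose yielding about 80% of full reporter signal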
STAT3 act STAT1c: counter-screen for STAT1 activators: human STAT3 activation; shares compounds with STAT1 act; U3A cells STAT3-luciferase reporter, IL-6, luminescence; cells lack STAT1; 100 = IL-6 alone, no compound effect; activation (% of control), % at 5.7 µM; 46% of 1,200 active; AID 1316;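 active = activation above the solvent-only control well mean plus 3 SD, set per plate batch, cut at about 110% in these data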;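 note: higher means more STAT3 reporter activation so hits are non-selective activators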
Of the large screens only hits and unclear results are named; the others gave an inactive call (follow-up assays come after a bar, where shown). This is a sample that favours compounds with a hit; in the whole collection about 4.9% have one here.

Cc1cccc(N=C/C(C(=O)C(F)(F)F)=C(\O)c2ccco2)c1	NF-kB expr up 4.8, STAT1 act 163 | STAT1 act conf 173 | NFkB act STAT1ct inactive | STAT3 act STAT1c 123
COc1cc(OC)cc(-c2nc(-c3ccc(Br)cc3)no2)c1	none
CCOC(=O)C1ON2CCCCC2C1(O)C(F)(F)F (centres undefined)	none
Cc1ccc(C(=O)Nc2nc3ccccc3s2)s1	NF-kB expr up 4.2, APP 5'UTR act 157.2, STAT1 act 157.1 | STAT1 act conf 264.1 | NFkB act STAT1ct inactive | STAT3 act STAT1c inactive
CCc1ccc(NC(=O)c2ccccc2Br)cc1	NF-kB expr up 4.2, STAT1 act 155 | STAT1 act conf 177 | NFkB act STAT1ct 138 | STAT3 act STAT1c inactive
CC(=O)Nc1ccccc1OCc1nnc(-c2ccc(Cl)cc2)o1	none
O=[N+]([O-])C(/C=C(\Cl)[N+](=O)[O-])=C(N1CCCCC1)N1CCCCC1	none
O=C(Nc1ccc2oc(-c3ccccc3)nc2c1)c1cccnc1	none
O=C(Nc1ccc2c(c1)Cc1ccccc1-2)c1cccnc1	STAT1 act 151 | STAT1 act conf 143 | NFkB act STAT1ct inactive | STAT3 act STAT1c inactive
COc1ccc(C(=O)Nc2ccc3c(c2)Cc2ccccc2-3)cc1	none
Cc1ccc2cc3cc(C(=O)N4CCCCC4C)oc3nc2c1 (centres undefined)	NF-kB expr up 3.51, APP 5'UTR act 196.6, STAT1 act 165.7 | STAT1 act conf 216.5 | NFkB act STAT1ct 135.6 | STAT3 act STAT1c inactive
C/C(=C\c1ccccc1)C(=O)Nc1nccs1	STAT1 act 154 | STAT1 act conf 163 | NFkB act STAT1ct inactive | STAT3 act STAT1c inactive
COc1ccc(Cl)cc1-c1nc(SCC(=O)NC2CC2)n[nH]1	none
CC1CC(C)(C)NC(=S)N1CC(=O)NCc1ccc2c(c1)OCO2 (centres undefined)	none
Cc1ccc(-c2nn(-c3cc(Cl)ccc3[N+](=O)[O-])c(=O)c3ccccc23)cc1C	none
Cc1cc(C(=O)CSc2nc3ccccc3[nH]2)c(C)n1Cc1ccco1	APP 5'UTR act 214, STAT1 act 165 | STAT1 act conf 209 | NFkB act STAT1ct inactive | STAT3 act STAT1c inactive
CNC(=O)c1ccc(-c2nc(-c3ccccc3)cs2)cc1	STAT1 act 168.9 | STAT1 act conf 174.3 | NFkB act STAT1ct inactive | STAT3 act STAT1c inactive
Cc1ccc(-n2c(=O)c3ccccc3n(CC(=O)NCc3ccco3)c2=O)cc1	none
Cc1nnc(SCC(=O)N(C)c2ccccc2)n1Cc1ccccc1	none
CC(C)C(=O)Nc1cccc(-c2cn3ccsc3n2)c1	none
Cc1nc(N)sc1C(=O)N/N=C/c1ccccc1[N+](=O)[O-]	STAT1 act 156.5 | STAT1 act conf 155.0 | NFkB act STAT1ct inactive | STAT3 act STAT1c 117.5
Cc1cccc(NS(=O)(=O)c2cc(C(=O)NCCC3=CCCCC3)ccc2Cl)c1	none
COC(=O)Cn1c(C)nc2ccccc21	none
COCCNC(=O)CSc1nc2nn(-c3ccccc3)c(=O)c-2c2n1CCCCC2	none
O=C(CCSc1ccccc1)N1CCOCC1	none
COc1ccc(/C=C(\CC(=O)O)c2nc3ccccc3o2)cc1	STAT1 act 150.8 | STAT1 act conf 160.1 | NFkB act STAT1ct 135.8 | STAT3 act STAT1c 116.5
O=C(Nc1ccc(Cl)c(Cl)c1)c1ccncc1	none
Cc1cccc(Nc2nc(-c3cccs3)cs2)n1	NF-kB expr up 11.3, APP 5'UTR act 208.2, STAT1 act 178.9 | STAT1 act conf 260.9 | NFkB act STAT1ct 147.4 | STAT3 act STAT1c 143.6
O=Cc1cn(-c2ccccc2)nc1-c1ccc2c(c1)OCCO2	NF-kB expr up 6.9, APP 5'UTR act 140.0, STAT1 act 159.6 | STAT1 act conf 193.4 | NFkB act STAT1ct 133.7 | STAT3 act STAT1c inactive
O=C(CCc1nnc(-c2ccc3c(c2)OCO3)o1)NC(c1ccccn1)C(F)(F)F (centres undefined)	none (no result: NF-kB expr up)
CN(C)c1ccc(/C=N/NC(=O)c2ccco2)cc1	NF-kB expr up 5.6, STAT1 act 160 | STAT1 act conf 174 | NFkB act STAT1ct inactive | STAT3 act STAT1c inactive
Cc1nnc(SCc2ccc([N+](=O)[O-])cc2)o1	none
CC(=O)Nc1nonc1-n1nnc(C(=O)NCc2ccccc2)c1C	none
CC(C)CC(=O)NC(=S)Nc1nc(-c2ccc(Cl)cc2)cs1	none
N/C(=N\OC(=O)c1cccs1)c1ccccc1	STAT1 act 156 | STAT1 act conf 161 | NFkB act STAT1ct inactive | STAT3 act STAT1c inactive
C/C(=N/NC(=O)c1ccco1)c1ccc(NC(=O)c2ccc(F)cc2)cc1	STAT1 act 155 | STAT1 act conf inactive | NFkB act STAT1ct inactive | STAT3 act STAT1c inactive
CCC(=O)Nc1nc(-c2ccc3c(c2)OCCO3)cs1	NF-kB expr up 7.1, APP 5'UTR act 147, STAT1 act 153 | STAT1 act conf 212 | NFkB act STAT1ct 145 | STAT3 act STAT1c inactive
O=C(Nc1ccc2c(c1)OCCO2)c1oc2ccccc2c1NC(=O)C1CC1	none
Oc1ccc(N=Nc2n[nH]c(-c3ccc(Cl)cc3)n2)cc1	none
CCCCNC1=CC(=O)C(=O)c2ccccc21	none
Cc1ccccc1/C=N/NC(=O)c1sccc1C	NF-kB expr up 4.99, STAT1 act 163.0 | STAT1 act conf 205.1 | NFkB act STAT1ct 133.5 | STAT3 act STAT1c inactive
Cc1c(NC(=O)Nc2ccccc2Cl)c(=O)n(-c2ccccc2)n1C	none
Cc1cccc(NC(=O)NNC(=O)c2sccc2-n2cccc2)c1	none
Fc1ccccc1Nc1nc2c(s1)CCc1ccccc1-2	NF-kB expr up 7.8, APP 5'UTR act 164, STAT1 act 198 | STAT1 act conf 268 | NFkB act STAT1ct 157 | STAT3 act STAT1c 161
Cc1cccn2cc(COc3ccc(-c4ccccc4)cc3)nc12	STAT1 act 162.0 | STAT1 act conf 165.0 | NFkB act STAT1ct inactive | STAT3 act STAT1c 114.8
CCc1ccc(C(=O)COC(=O)CCc2nc3ccccc3c(=O)[nH]2)cc1	none
